A short description of data set [1]: Antiproliferative activity against human MCF7 cells after 48 hrs by SRB assay. The format is functional. The following applies: MCF7, 48 h. The essentials:
(§1)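 Cells grown in RPMI 1640 with 5% FBS, with penicillin/streptomycin in experimental cultures. Exposed in triplicate to 0.25, 2.5, 25 and 250 µg/mL in DMSO/RPMI for 48 h at 37 °C under 5% CO2. Plates were TCA-fixed before (T0) and after treatment, then stained with sulforhodamine B and read at 540 nm. GI50 was obtained by non-linear regression against untreated growth. Doxorubicin served as positive control.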
Background: Sulforhodamine B stains cellular protein and so reports cell mass.

The nature of data set [2]: Antiproliferative activity against human OVCAR3 cells after 48 hrs by SRB assay. The class given is functional. The following applies: OVCAR-3, 48 h. The gist of the method:
as §1

A short description of data set [3]: Cytotoxicity against African green monkey Vero cells after 48 hrs by SRB assay. The class given is toxicity, cell-based. Conditions: chlorocebus sabaeus. The gist of the method:
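Vero (ATCC CCL81) cells grown in DMEM with 10% FBS and gentamicin at 37°C, 5% CO2. Cells exposed in triplicate to 1000, 500, 100, 10, 1 and 0.1 µg/mL, with untreated cells as control. Viability read by sulforhodamine B colorimetry. CC50 is the concentration giving 50% cytotoxicity.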

The nature of data set [4]: Cell cycle arrest in human 786-0 cells assessed as accumulation at G2/M phase at 6.25 uM after 24 hrs by propidium iodide staining-based flow cytometry (Rvb=36.5+/-1.1%). The class given is functional. The gist of the method:
(§2)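 786-0 cells seeded at 3×10^4 cells/mL and grown 24 h, then serum-starved 24 h to synchronise. Treated in DMSO/RPMI for 24 h alongside DMSO vehicle and colchicine control. 1×10^5 cells in PBS were stained with propidium iodide for 20 min in the dark at room temperature, then analysed by flow cytometry. Results are mean ± standard error % cells from three experiments in triplicate; ANOVA/Tukey.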
On the technique in general: A flow cytometer gives signals particle by particle.

A short description of data set [5]: Cell cycle arrest in human 786-0 cells assessed as accumulation at G1 phase at 12.5 uM after 24 hrs by propidium iodide staining-based flow cytometry (Rvb=47.1+/-1%). The format is functional. The essentials:
as §2

A short description of data set [6]: Selectivity index, ratio of CC50 for Herpes simplex type I KOS infected African green monkey Vero cells to EC50 for Herpes simplex virus type 1 KOS. The format is toxicity, cell-based. The following applies: Herpes simplex virus type 1 KOS infected Vero cells, read-out: Ratio CC50/EC50. The gist of the method: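 SI calculated as CC50/EC50. CC50 is the 50% cytotoxic concentration on Vero cells by sulforhodamine B, tested in triplicate from 0.1 to 1000 µg/mL. EC50 is the concentration protecting 50% of cells against HSV-1, with acyclovir as HSV-1 standard and drug-free cells as control.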

Data set [7] can be described thus: Cell cycle arrest in human 786-0 cells assessed as accumulation at sub-G1 phase at 6.25 uM after 24 hrs by propidium iodide staining-based flow cytometry (Rvb=3.7+/-0.9%). The class given is functional. The essentials:
as §2

Data set [8] in a line: Cytotoxicity against human 786-0 cells after 48 hrs by SRB assay. The format is functional. Conditions: 786-0, 48 h. The essentials:
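Sulforhodamine B assay in RPMI 1640 with 5% FBS. Triplicate exposures to 0.25–250 µg/mL in DMSO/RPMI for 48 h at 37 °C under 5% CO2. T0 and treated plates were fixed with 50% TCA and absorbance read at 540 nm. Parameters: TGI is total growth inhibition; LC50 is the concentration killing 50% of cells. Doxorubicin served as control.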

A short description of data set [9]: Cell cycle arrest in human 786-0 cells assessed as accumulation at sub-G1 phase at 12.5 uM after 24 hrs by propidium iodide staining-based flow cytometry (Rvb=3.7+/-0.9%). The format is functional. The essentials: as §2
Data set [10] can be described thus: Antiproliferative activity against human NCI/ADR-RES cells after 48 hrs by SRB assay. The format is functional. The gist of the method: as §1
Data set [11] can be described thus: Cell cycle arrest in human 786-0 cells assessed as accumulation at S phase at 6.25 uM after 24 hrs by propidium iodide staining-based flow cytometry (Rvb=12.6+/-0.7%). The format is functional. The gist of the method:
as §2

Data set [12] relates to 786-0. In words: Induction of apoptosis in human 786-0 cells assessed as late apoptotic or necrotic cells at 25 uM after 15 hrs by 7-AAD staining based flow cytometry. The class given is functional. The essentials: (§3)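 786-0 cells seeded at 3×10^4 cells/mL and grown 24 h at 37 °C under 5% CO2. Exposed to 25 µM in DMSO/RPMI for 15, 18 or 24 h against DMSO vehicle. Results are mean ± standard error from three experiments in triplicate.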

Data set [13] concerns 786-0. In words: Induction of apoptosis in human 786-0 cells assessed as late apoptotic or necrotic cells at 25 uM after 18 hrs by 7-AAD staining based flow cytometry. The class given is functional. The essentials:
as §3

Data set [14] is described as follows: Cell cycle arrest in human 786-0 cells assessed as accumulation at G2/M phase at 12.5 uM after 24 hrs by propidium iodide staining-based flow cytometry (Rvb=36.5+/-1.1%). The class given is functional. The essentials:
as §2

Data set [15] in a line: Antiproliferative activity against human 786-0 cells after 48 hrs by SRB assay. The class given is functional. The following applies: 786-0, 48 h. The gist of the method:
as §1

In data set [16] the test system is 786-0. In words: Induction of apoptosis in human 786-0 cells assessed as necrotic cells at 25 uM after 15 hrs by Annexin V/7-AAD staining based flow cytometry. The format is functional. The essentials: as §3
The nature of data set [17]: Antiproliferative activity against human NCI-H460 cells after 48 hrs by SRB assay. The format is functional. Conditions: NCI-H460, 48 h. The essentials: as §1
The test system of data set [18] is 786-0. In words: Induction of apoptosis in human 786-0 cells assessed as necrotic cells at 25 uM after 24 hrs by Annexin V/7-AAD staining based flow cytometry. The class given is functional. The gist of the method: as §3
Data set [19] deals with 786-0. In words: Induction of apoptosis in human 786-0 cells assessed as late apoptotic or necrotic cells at 25 uM after 24 hrs by 7-AAD staining based flow cytometry. The class given is functional. The gist of the method: as §3
Data set [20] is described as follows: Cell cycle arrest in human 786-0 cells assessed as accumulation at S phase at 12.5 uM after 24 hrs by propidium iodide staining-based flow cytometry (Rvb=12.6+/-0.7%). The format is functional. The gist of the method: as §2
The subject of the next data set is Human alphaherpesvirus 1. In words: Antiviral activity against Herpes simplex type I KOS. The class given is functional. Conditions: Human alphaherpesvirus 1, KOS.
Data set [21] in a line: Cell cycle arrest in human 786-0 cells assessed as accumulation at G1 phase at 6.25 uM after 24 hrs by propidium iodide staining-based flow cytometry (Rvb=47.1+/-1%). The class given is functional. The gist of the method: as §2
Data set [22] is described as follows: Antiproliferative activity against human HT-29 cells after 48 hrs by SRB assay. The class given is functional. Conditions: HT-29, 48 h. The gist of the method:
as §1

In data set [23] the test system is 786-0. In words: Induction of apoptosis in human 786-0 cells assessed as necrotic cells at 25 uM after 18 hrs by Annexin V/7-AAD staining based flow cytometry. The format is functional. The gist of the method:
as §3

Data set [24] can be described thus: Cell cycle arrest in human 786-0 cells assessed as accumulation at G2/M phase at 1.25 uM after 24 hrs by propidium iodide staining-based flow cytometry (Rvb=36.5+/-1.1%). The class given is functional. The gist of the method:
as §2

Data set [25] can be described thus: Cell cycle arrest in human 786-0 cells assessed as accumulation at sub-G1 phase at 1.25 uM after 24 hrs by propidium iodide staining-based flow cytometry (Rvb=3.7+/-0.9%). The class given is functional. The gist of the method:
as §2

Data set [26] can be described thus: Cell cycle arrest in human 786-0 cells assessed as accumulation at G1 phase at 1.25 uM after 24 hrs by propidium iodide staining-based flow cytometry (Rvb=47.1+/-1%). The format is functional. The gist of the method:
as §2

Data set [27] can be described thus: Cell cycle arrest in human 786-0 cells assessed as accumulation at S phase at 1.25 uM after 24 hrs by propidium iodide staining-based flow cytometry (Rvb=12.6+/-0.7%). The format is functional. The essentials: as §2
Data set [28] in a line: Antiproliferative activity against human U251 cells after 48 hrs by SRB assay. The following applies: U-251, 48 h. The class given is functional. The gist of the method: as §1
Data set [29] is described as follows: Antiproliferative activity against human UACC62 cells after 48 hrs by SRB assay. The class given is functional. The following applies: UACC-62, 48 h. The gist of the method:
as §1

A short description of data set [30]: Antiproliferative activity against human PC3 cells after 48 hrs by SRB assay. The class given is functional. The following applies: PC-3, 48 h. The gist of the method: as §1

Here are results for three molecules from ChEMBL document CHEMBL3877292, “Synthesis and evaluation of novel hybrids β-carboline-4-thiazolidinones as potential antitumor and antiviral agents” (Eur J Med Chem, 2016).

What is called GI50 is the concentration that inhibits growth by half. The term TGI denotes the concentration at which net growth stops. The EC50 is the concentration needed to bring the measured effect to its halfway point.

Take `CN(C)c1ccc(-c2nc(C(=O)N/N=C3/NC(=O)CS3)cc3c2[nH]c2ccccc23)cc1`: the GI50 amounted to 2.93 µM in [1]; 1.27 µM in data set [2]; 0.48 µM in [10]; 1.6 µM in data set [15]; 1.44 µM in data set [17]; 5.04 µM in data set [22]. This molecule came in with a CC50 at 48 h in data set [3] of 1740 µM. The Activity in data set [4] was 37%; in data set [5], 40.5%; in data set [7], 2.3%; in data set [9], 15.3%; in data set [11] it was 11.9%; in the data set on 786-0 [12], 3.9%. Also, the Activity amounted to 34.7% in the data set with 786-0 [13]; 31.8% in data set [14]; 3.6% in the data set with 786-0 [16]; 38.7% with 786-0 [18]; 36.6% in the data set with 786-0 [19]; 12.4% in data set [20]. For the same molecule, the Activity in [21] is 48.7%; in the data set on 786-0 [23] it was 34.4%. Besides, the selectivity ratio in [6] is 18. For the same molecule, the TGI in [8] is 13 µM. In addition, in data set [8] (read-out: LC50 (the source's name)), the CC50 was found to be 105 µM. For the same molecule, in the data set on Human alphaherpesvirus 1, the EC50 is 96.8 µM.
Take `COc1cc2c(c(OC)c1OC)-c1ccc(OC)c(=O)cc1[C@@H](NC(C)=O)CC2`: the Activity was found to be 61.7% in [24], 9% in data set [25], 18.3% in data set [26] and 11% in [27].
`O=C(NN1C(=O)CSC1c1ccccc1)c1cc2c([nH]c3ccccc32)c(-c2ccccc2)n1` (stereo unspecified): the GI50 in [28] stood at 0.25 µM; in data set [1], 19.1 µM; in data set [2] it was 1.58 µM; in data set [29], 80.4 µM; in [10], 18.4 µM; in data set [30], 7.23 µM. The GI50 in data set [15], in data set [17] and in data set [22] was greater than 100 µM in each case. The CC50 at 48 h in data set [3] amounted to 506 µM. Further, in [6], the selectivity ratio was found to be 235. In the data set on Human alphaherpesvirus 1, this molecule showed an EC50 of 2.15 µM.
